One compound from ChEMBL document CHEMBL5715960, “Epigenetic Co-Deregulation of EZH2/TET1 is a Senescence-Countering, Actionable Vulnerability in Triple-Negative Breast Cancer” (Theranostics, 2019) can be followed below.

Experiment [1] deals with MDA-MB-231. Description: Antiproliferative activity against human MDA-MB-231 cells at 0.5 to 2 uM for 2 days by Guava viacount assay. The experiment is classed as functional, cell-based. Particulars: dose 0.5-2 µM, time 2.0 day. The method, boiled down:
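Cells plated at 2 × 10^4 (24-well) or 1 × 10^5 (12-well), exposed to a range of GSK343 concentrations for 2 days against DMSO solvent control; cell number and viability read by Guava ViaCount flow cytometry, relative to DMSO. Triplicate; mean ± SD.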

In a further experiment the test system is MCF7. Description: Upregulation of TP53 gene in human MCF7 cells at 2 uM by qRT-PCR analysis. The experiment is classed as functional, cell-based. The method, boiled down: (§1)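 Relative transcript levels measured by qRT-PCR in cells treated with 2 µM inhibitor, normalised to DMSO-treated control cells. Triplicate experiments unless stated otherwise; mean ± SD reported; unpaired two-tailed Student's t-test at p < 0.05.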
On the technique in general: In qPCR the cycle at which signal appears reflects the starting amount.

Experiment [2] deals with BT-474. Description: Upregulation of CDKN1A gene in human BT-474 cells at 2 uM by qRT-PCR analysis. It counts as functional, cell-based. An outline of the steps:
as §1

Experiment [3] has as its system BT-474. Description: Effect on human BT-474 cells assessed as increase in TET1 transcription by qRT-PCR analysis. The experiment is classed as functional, cell-based. An outline of the steps:
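qRT-PCR of TET1, TET2 and TET3 transcripts in breast cancer cells exposed to GSK343 (2 µM unless otherwise indicated), shown relative to DMSO-treated cells. Mean ± SD, triplicate unless stated.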

Experiment [4] deals with MDA-MB-436. Description: Cytotoxicity against human MDA-MB-436 cells assessed as killing of cells at 2 uM in presence of adriamycin. It counts as functional, cell-based. An outline of the steps:
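Viability after a range of adriamycin concentrations given alone or together with 2 µM GSK343, measured by Guava ViaCount; mean ± SD.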

Experiment [5] relates to MDA-MB-436. Description: Effect on human MDA-MB-436 cells assessed as apoptotic phenotype by measuring increase in BAX expression level at 2 uM in presence of adriamycin by immunoblot analysis. The experiment is classed as functional, cell-based. An outline of the steps: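 Immunoblot of cell lysates after 0.05 µg/ml adriamycin alone, with 2 µM GSK343, or DMSO. α-Tubulin and total H3 used as loading controls.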
In general terms: Immunoblotting shows a protein as a band on a membrane.

The subject of experiment [6] is MDA-MB-231. Description: Induction of apoptosis in human MDA-MB-231 cells assessed as increase in accumulation of cells at G1 phase in presence of adriamycin by BrdU/PI-based cell cycle analysis. It counts as functional. The method, boiled down:
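Cell cycle by BrdU/PI staining and flow cytometry, giving G1, S and G2 fractions. Cells received 0.005 µg/ml adriamycin with or without 2 µM GSK343, or DMSO. Mean ± SD.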

Experiment [7] deals with MDA-MB-436. Description: In vivo activation of p53 expression in Crl:NU-Foxn1-nu/nu mouse xenografted with human MDA-MB-436 cells at 5 mg/kg, ip in presence of adriamycin treated for 21 days. It counts as functional, organism-based. The following applies: time 21.0 day. In general terms: In xenograft studies the graft and the host belong to different species.

Calls of active or inactive are those of the source. The rule behind the calls is not given here.

In the case of `CCCc1cc(C)[nH]c(=O)c1CNC(=O)c1cc(-c2ccnc(N3CCN(C)CC3)c2)cc2c1cnn2C(C)C`, the result in the experiment on MDA-MB-231 [1], in the experiment with MDA-MB-436 [4], in the experiment on MDA-MB-436 [5], with MDA-MB-231 [6] and in the experiment on MDA-MB-436 [7] was Active. Also, the outcome with MCF7, in the experiment with BT-474 [2] and in the experiment with BT-474 [3] was inactive.
